PMC5767168 (The Biochemical journal, 2011)

How the values were obtained:
[1] = tested on: rat primary hippocampal neurons; experiment: Dendritic spine morphology, DiI staining; format: cell-based; details: for induction of dendritic varicosities: 3 μM peptide, 72 h
[2] = CD spectroscopy of conformational transition in phosphate buffer; format: physicochemical; details: 10 μM peptide, 10 mM sodium phosphate pH 7.4, 25°C; for kinetics of conformational transition by CD, in words: agitation 200 rev./min; for appearance of the solution at 48–72 h of incubation: agitation
Summary of the method: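 HFIP-treated peptide films were dissolved in 60 mM NaOH, diluted with water, sonicated 1 min, then diluted with 20 mM sodium phosphate (pH 7.4) to 10 μM. Samples were incubated at 25°C with orbital agitation at 200 rev./min. CD spectra (190–260 nm, 1-mm path) were taken every 2 h for 12 h, then at 24, 48 and 72 h, and background-subtracted. Three independent experiments were run.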

[3] = Electron microscopy of fibril formation in DMEM; format: physicochemical; details: 10 μM peptide, 37°C
Summary of the method: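 Peptide was dissolved in 60 mM NaOH, diluted into cell culture medium and sonicated 1 min. It was then incubated at 10 μM in DMEM without serum or cells at 37°C. Morphology was examined by electron microscopy periodically over several days, including 24 and 48 h.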

[4] = Electron microscopy of fibril formation in phosphate buffer; format: physicochemical; details: sodium phosphate pH 7.4, 25°C, 96 h
Summary of the method: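 HFIP-treated peptide was dissolved in 60 mM NaOH, sonicated and diluted in sodium phosphate (pH 7.4). It was incubated at 25°C with orbital agitation at 200 rev./min. Aliquots were applied to glow-discharged carbon-coated Formvar grids for 20 min, fixed in 2.5% glutaraldehyde for 4 min, stained with 1% uranyl acetate for 3 min, air-dried and imaged by TEM. Three independent experiments were run.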

[5] = CD spectroscopy of conformational transition in DMEM; format: physicochemical; details: 10 μM peptide, 37°C
Summary of the method: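 Peptide was dissolved in 60 mM NaOH, diluted into cell culture medium and sonicated 1 min. It was then incubated at 10 μM in DMEM without serum or cells at 37°C. Conformation was followed by CD periodically over several days.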

Row | Substance | induction of dendritic varicosities [1] | kinetics of conformational transition by CD, in words [2] | appearance of the solution at 48–72 h of incubation [2] | time by which the fibrillation process appeared complete (electron microscopy) [3] | also measured
1 | [Met(O)^35]-Aβ42 [Aβ42-sulfoxide] | little induction of varicosities | did not change during the first 24 h | – | – | –
2 | [Met(O2)^35]Aβ40 [Aβ40-sulfone] | – | – | free of particulate material or precipitates | – | –
3 | Aβ42: Aβ (amyloid β-protein) comprising 42 amino acids, wild-type | abundant varicosities | – | – | ≤ 24 h | effect at 10 μM in the dendritic spine assay ([1]; 10 μM peptide, initial experiments): overt cell death
4 | [Met(O2)^35]Aβ42 [Aβ42-sulfone] | abundant varicosities | behaved similarly to WT Aβ42 | – | ≤ 24 h | –
5 | [Met(O)^35]Aβ40 [Aβ40-sulfoxide] | – | – | free of particulate material or precipitates | – | abundance of fibrils by electron microscopy [4]: scarce relative to those of WT Aβ40 or Aβ40-sulfone; kinetics of conformational transition by CD in medium, in words [5]: somewhat slower
